High-throughput results (PubChem)
CHRM5 antagonist: antagonists of human muscarinic M5 receptor (CHRM5); P08912; CHO-hM5 cells, Fluo-8 calcium fluorescence, ACh EC80; inhibition, % at 3 µM; 0.59% of 360,000 active; AID 624040;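 active = inhibition above a per-plate cutoff, the mean of that plate's test compounds plus 3 SD, cut at about 27% in these data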;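 also: 0% = acetylcholine EC80 with DMSO and 100% = DMSO without agonist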
Target sequence (P08912 whole entry, looked up): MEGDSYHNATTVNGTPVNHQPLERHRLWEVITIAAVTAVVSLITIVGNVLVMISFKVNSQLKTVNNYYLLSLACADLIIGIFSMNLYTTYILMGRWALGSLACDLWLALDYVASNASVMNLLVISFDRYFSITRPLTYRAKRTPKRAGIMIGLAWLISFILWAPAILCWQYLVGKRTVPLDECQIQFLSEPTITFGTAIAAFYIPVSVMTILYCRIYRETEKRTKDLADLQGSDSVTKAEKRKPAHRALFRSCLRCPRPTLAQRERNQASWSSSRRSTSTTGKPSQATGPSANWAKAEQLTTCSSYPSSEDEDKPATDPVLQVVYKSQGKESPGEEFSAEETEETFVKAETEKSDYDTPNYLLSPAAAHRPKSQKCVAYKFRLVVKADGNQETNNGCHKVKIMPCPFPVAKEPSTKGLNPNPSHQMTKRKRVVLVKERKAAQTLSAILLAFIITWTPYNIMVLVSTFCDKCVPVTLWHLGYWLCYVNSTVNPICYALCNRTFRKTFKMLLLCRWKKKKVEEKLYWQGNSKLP
CHRM4 antagonist: blocks acetylcholine activation of human M4 receptor. P08173. CHO-hM4 cells, ACh EC80, Fluo-8 calcium fluorescence. inhibition, % at 3 µM. 0.73% of 360,000 active. AID 624125;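 active = inhibition above its plate's cutoff, the mean inhibition of sample wells plus 3 SD, cut at about 27% in these data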;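 also: 0% = acetylcholine EC80 with DMSO and 100% = DMSO without agonist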
CHRM4 PAM: positive allosteric modulators of human muscarinic M4 receptor. P08173. CHO-K1 hM4/Gqi5, Fluo-8 calcium fluorescence, ACh EC20; 0% = ACh EC20, 100% = maximal ACh. activation, % at 3 µM. 0.4% of 360,000 active;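 active = activation above its plate's cutoff, the mean activation of sample wells plus 3 SD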
M5 PAM: potentiates acetylcholine response at human M5 receptor; AID 624038; CHO-K1 hM5, Fluo-8 calcium, ACh EC20 PAM; 0% = ACh EC20, 100% = ACh EC100; activation, % at 3 µM; 0.3% of 360,000 active; P08912;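 active = activation above the run cutoff, the mean activation of all test compounds plus 3 SD, cut at about 18% in these data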
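Assay system – human M5 receptor in CHO-K1 cells · Read-out – % activation, ACh-normalized · Technique – Fluo-8 calcium fluorescence · Dosing – single-point, 3 µM nominal · Incubation – Fluo-8 loading 80 min at 37 °C plus 30 min room temperature · Repeats – singlicate, one well per test compound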
M4 ag: agonists of human muscarinic M4 receptor (CHRM4); P08173; CHO-K1 hM4/Gqi5, Fluo-8 calcium fluorescence; vehicle 0%, full acetylcholine response 100%; activation, % at 3 µM; 0.14% of 360,000 active;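 active = activation above the run mean over all test wells plus 3 SD, cut at about 32% in these data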;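 also: peak over basal fluorescence ratio per well then scaled between controls; 0% = DMSO wells and 100% = acetylcholine at EC100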
CHRM5 agonist: CHRM5 agonism in calcium assay; 0.19% of 360,000 active; CHO-K1 hM5 cells, Fluo-8 calcium fluorescence; 0% DMSO wells, 100% maximal acetylcholine response; AID 624037; activation, % at 3 µM; P08912;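 active = activation above the run's mean over test compounds plus 3 SD, cut at about 23% in these data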;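 also: signal is peak over basal fluorescence ratio across the kinetic read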
The depositor's hits bear a star; ! = not active in a repeat. Sampled rows, rich in hits. Any-hit rate of the full collection: about 1.9%.

SMILES | CHRM5 antagonist | CHRM4 antagonist | CHRM4 PAM | M5 PAM | M4 ag | CHRM5 agonist
CCC(C(=O)Nc1ccc2c(c1)OCCO2)n1c(=O)[nH]c2ccccc2c1=O (stereo unspecified) | -8 | -22 | -1 | 1 | 2 | -3
Cn1cc(Cl)c(C(=O)Nc2nc3ccc([N+](=O)[O-])cc3s2)n1 | 14 | -4 | 9 | 22* | 0 | 0
COc1ccc(C2NCCc3c2[nH]c2ccccc32)cc1COc1ccc(F)cc1 (stereo unspecified) | 12 | 37* | -4 | 3 | 28 | 7
Cc1nc2nc(SCC(=O)NCCCN3CCCCCC3)nn2c(C)c1Cc1ccccc1 | 8 | 38* | -21 | -6 | 0 | -8
C=C1c2cc(C)ccc2NC(=O)N1c1ccc(C)cc1 | -6 | -1 | 29* | 5 | 0 | -1
CC(=O)NCCNC(=O)c1ccc(CSc2nc3ccccc3s2)cc1 | -4 | 39* | -13 | 1 | 1 | -1
CC(C)Cn1cc(F)c(=O)n(CC(C)C)c1=O | 5 | 2 | 1 | -5 | 1 | -3
CCOc1ccccc1NC(=O)Nc1ccc2c(c1)CCC2 | 0 | -4 | 20* | 10 | 0 | -2
CCCCn1c(N)c(N(CCC(C)C)C(=O)C(C)N2C(=O)c3ccccc3C2=O)c(=O)[nH]c1=O (stereo unspecified) | 4 | -21 | 22* | 1 | 0 | -1
COc1ccc(CCC(=O)NNC(=O)Nc2ccc(C(C)=O)cc2)cc1 | 6 | -15 | 4 | 1 | 1 | -2
Cc1cc(NC(=O)CSc2ccc3nnc(CCNC(=O)c4ccccc4)n3n2)no1 | 1 | -3 | 30* | -4 | 1 | -7
CCC(=O)N1CCN(c2nc3ccccc3s2)CC1 | -1 | -4 | 4 | -4 | 4 | 4
O=C(CC12CC3CC(CC(Br)(C3)C1)C2)NC1CCCC1 | 19 | 22 | -19 | -16 | 1 | -9
Cc1cccc(-n2ncc3c(N4CCOCC4)ncnc32)c1 | -4 | -11 | 7 | -1 | 6 | 3
CCOC(=O)C1=C(C)Nc2ccccc2N=C1NC(=O)c1cc(C)on1 | 8 | 7 | 7 | -20 | 15 | 8
COC(=O)C1CCN(c2cc(Cl)nc(N)n2)CC1 | 5 | -10 | -1 | -4 | 0 | 1
Cn1nc(C(F)(F)F)c(-c2ccc(Br)cc2)c1NC(=O)Nc1ccc(F)cc1F | 30* | 8 | -14 | -20 | 14 | 9
COc1ccc2c(c1)OC[C@H]1[C@H]2N2C(=O)c3ccc(C)cc3NC(=O)[C@@]2(C)[C@H]1c1ccccc1 | 4 | -7 | 6 | -2 | 3 | -2
COCCCNC(=O)c1cccc2c(-c3ccnn3C)coc12 | -2 | 3 | 5 | -4 | 1 | 3
COc1ccc(CNC(=O)C(c2ccc(C)cc2)N(Cc2cccs2)C(=O)c2ccc3c(c2)OCCO3)cc1 (stereo unspecified) | 24 | 32* | -12 | -23 | 24 | 4
Fc1ccc(CNC(=S)Nc2ccc(Cl)cc2)cc1 | 31* | 5 | -13 | -23 | 12 | 2
O=C(/C=C/c1ccc(F)cc1)NC(=S)NNC(=O)[C@H]1C[C@@H]1c1ccccc1 | 29* | 8 | -9 | -13 | 53* | 13
CCc1nc(SCc2ccc(Cl)cc2)n[nH]1 | -17 | 1 | -2 | 8 | 0 | -1
CCC(c1nnnn1C(C)(C)C)N1CCN(C/C=C/c2ccccc2)CC1 (stereo unspecified) | 5 | -13 | 5 | -2 | 3 | -7
OCCN1CCN(CCCN2c3ccccc3Sc3ccc(Cl)cc32)CC1 | 34* | 98* | -17 | -19 | 2 | -1
SMILES | CHRM5 antagonist | CHRM4 antagonist | CHRM4 PAM | M5 PAM | M4 ag | CHRM5 agonist
CCCC#CCN1CCN(C23CC4CC(CC(C4)C2)C3)CC1 | 15 | 28* | -11 | -12 | 1 | -7
CNC(=O)CSc1nnc(C(C)C)n1C | -2 | 6 | -4 | -4 | 1 | -3
CCCCn1c(SCC(=O)NC2CCCC2)nnc1-c1ccco1 | 1 | 11 | -1 | 2 | 1 | 0
O=C(COC(=O)COc1ccc(Br)cc1)Nc1ccc2c(c1)OCCO2 | 6 | -3 | 2 | 3 | 2 | 3
CCN(CC)C(=O)c1cccc(-c2csc(C(O)c3ccco3)n2)c1 (stereo unspecified) | 4 | -11 | 2 | -2 | 2 | 1
CC1C(=O)N2CCCc3cc(NC(=O)c4ccccc4Br)cc1c32 (stereo unspecified) | 5 | -4 | 9 | -1 | 1 | 1
CCOCCN(C(=O)c1ccccc1Cl)c1cccc(C)c1C | 13 | 7 | -4 | -3 | 0 | -6
Cc1ccc(Nc2nc(N)nc(N)c2N=O)cc1Cl | 6 | -3 | 18 | -4 | 11 | 45*
O=C(c1ccc(NS(=O)(=O)c2ccc(F)cc2)cc1)N1CCC1 | 3 | -21 | 15 | -8 | 2 | 1
O=c1c2ccccc2nc(/C=C/c2ccccc2)n1CCCO | 18 | -4 | -8 | -13 | 9 | -2
Cc1c(CCOC(=O)C23CC4CC(CC(C4)C2)C3)sc[n+]1Cc1ccccc1 | 18 | 25 | -14 | -18 | 2 | -7
O=C(O)c1ccccc1CC(CCc1ccccc1)C(=O)O (stereo unspecified) | 17 | 2 | -1 | -10 | 0 | 4
CC[n+]1c(C)sc2c(C)cc(C)cc21 | -6 | 4 | -3 | 27* | -1 | 14
CC1=NN(c2ccccc2)C(c2ccco2)C1 (stereo unspecified) | 3 | 1 | 10 | -5 | 0 | -3
COc1ccc(-c2cc(C(=O)N3CCN(c4ccccn4)CC3)c3ccccc3n2)cc1 | 25 | 27* | -26 | -17 | 16 | 2
COc1ccc(C(=O)NCc2nnc(SCC(=O)NC3CCCC3)o2)cc1 | 1 | 11 | 2 | -3 | 0 | -2
CS(=O)(=O)N1CC2CCCN2c2ccc(C(F)(F)F)cc21 (stereo unspecified) | 6 | -12 | 11 | 2 | 3 | -3
Cc1ccc(NC(=O)NNC(=O)CN2C(=O)COc3ccccc32)cc1 | 2 | -8 | -6 | 4 | 1 | -4
Nc1nc(-c2ccccn2)nc(N)c1Cc1ccccc1F | -8 | 22 | 6 | 4 | 2 | 5
CC1=NOC(=O)/C1=C\c1ccc(-c2cccc(Cl)c2)o1 | 19 | 54* | 3 | -5 | 6 | -1
CCCn1c(SCC(=O)Nc2cccc(S(=O)(=O)NC3=NCCCCC3)c2)nc2ccccc2c1=O | -5 | -5 | 4 | 24* | 0 | -1
CCN(C(=O)c1ccc(NC(C)=O)cc1)c1ccccc1 | -6 | -19 | 19* | -1 | 0 | 2
COC1=CCC2([N+](=O)[O-])CN(CCO)CC1([N+](=O)[O-])C2 (stereo unspecified) | 9 | -2 | 17 | 19* | 3 | 10
